Laboratory results as given in ChEMBL document CHEMBL1799979, “Antifolate and antiproliferative activity of 6,8,10-triazaspiro[4.5]deca-6,8-dienes and 1,3,5-triazaspiro[5.5]undeca-1,3-dienes” (Bioorg Med Chem, 2010).

Assays:
A549 [1] = assay: Antiproliferative activity against human A549 cells after 72 hrs by fluorometric microculture cytotoxicity assay; conditions: A549, 72 h
Dihydrofolate reductase = target: T1, Dihydrofolate reductase (Bos taurus, UniProt P00376); assay: Inhibition of bovine liver DHFR using dihydrofolic acid substrate by UV-visible spectrophotometry
T1 sequence (P00376 whole entry): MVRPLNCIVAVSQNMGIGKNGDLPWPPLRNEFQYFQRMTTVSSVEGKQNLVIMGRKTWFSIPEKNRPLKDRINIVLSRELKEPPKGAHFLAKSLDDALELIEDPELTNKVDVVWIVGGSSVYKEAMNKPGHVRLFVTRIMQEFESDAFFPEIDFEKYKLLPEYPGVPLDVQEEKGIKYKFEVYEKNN

A549 [2] = assay: Growth inhibition of human A549 cells assessed as cell growth at 270 nM after 72 hrs by fluorometric microculture cytotoxicity assay in presence of 100 uM hypoxanthine relative to untreated control; type: functional; design: scale not given: the % may be the effect or the level left
Summary of the method: (§1)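 A549 cells were seeded and incubated 24 h, then medium was swapped for medium holding a fixed compound concentration alone, or with 20 µM thymidine, 100 µM hypoxanthine, or both. Twelve wells were used per solution, with solvent-matched controls. After 72 h, cells were PBS-washed, given FDA 2 µg/mL for 45 min at 37 °C, and fluorescence read at ex 485/em 535 nm. Growth is relative to control, as mean (SEM), n = 3.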

A549 [3] = assay: Growth inhibition of human A549 cells assessed as cell growth at 270 nM after 72 hrs by fluorometric microculture cytotoxicity assay in presence of 20 uM thymidine relative to untreated control; type: functional; design: scale not given: the % may be the effect or the level left
Summary of the method: as §1

A549 [4] = assay: Growth inhibition of human A549 cells assessed as cell growth at 270 nM after 72 hrs by fluorometric microculture cytotoxicity assay in presence of 100 uM hypoxanthine and 20 uM thymidine relative to untreated control; type: functional; design: scale not given: the % may be the effect or the level left
Summary of the method: as §1

A549 [5] = assay: Growth inhibition of human A549 cells assessed as cell growth at 270 nM after 72 hrs by fluorometric microculture cytotoxicity assay relative to untreated control; type: functional; conditions: A549, 72 h, read-out: Activity
Summary of the method: as §1

A549 [6] = assay: Growth inhibition of human A549 cells assessed as cell growth at 370 nM after 72 hrs by fluorometric microculture cytotoxicity assay in presence of 100 uM hypoxanthine relative to untreated control; type: functional; design: scale not given: the % may be the effect or the level left
Summary of the method: as §1

A549 [7] = assay: Growth inhibition of human A549 cells assessed as cell growth at 370 nM after 72 hrs by fluorometric microculture cytotoxicity assay in presence of 20 uM thymidine relative to untreated control; type: functional; design: scale not given: the % may be the effect or the level left
Summary of the method: as §1

A549 [8] = assay: Growth inhibition of human A549 cells assessed as cell growth at 370 nM after 72 hrs by fluorometric microculture cytotoxicity assay in presence of 100 uM hypoxanthine and 20 uM thymidine relative to untreated control; type: functional; design: scale not given: the % may be the effect or the level left
Summary of the method: as §1

A549 [9] = assay: Growth inhibition of human A549 cells assessed as cell growth at 370 nM after 72 hrs by fluorometric microculture cytotoxicity assay relative to untreated control; type: functional; conditions: A549, 72 h, read-out: Activity
Summary of the method: as §1

A549 [10] = assay: Growth inhibition of human A549 cells assessed as cell growth at 6.4 uM after 72 hrs by fluorometric microculture cytotoxicity assay in presence of 100 uM hypoxanthine relative to untreated control; type: functional; design: scale not given: the % may be the effect or the level left
Summary of the method: as §1

A549 [11] = assay: Growth inhibition of human A549 cells assessed as cell growth at 6.4 uM after 72 hrs by fluorometric microculture cytotoxicity assay in presence of 20 uM thymidine relative to untreated control; type: functional; design: scale not given: the % may be the effect or the level left
Summary of the method: as §1

A549 [12] = assay: Growth inhibition of human A549 cells assessed as cell growth at 6.4 uM after 72 hrs by fluorometric microculture cytotoxicity assay in presence of 100 uM hypoxanthine and 20 uM thymidine relative to untreated control; type: functional; design: scale not given: the % may be the effect or the level left
Summary of the method: as §1

A549 [13] = assay: Growth inhibition of human A549 cells assessed as cell growth at 6.4 uM after 72 hrs by fluorometric microculture cytotoxicity assay relative to untreated control; type: functional; conditions: A549, 72 h, read-out: Activity
Summary of the method: as §1

Structure (SMILES)	IC50 (Dihydrofolate reductase) [nM]	IC50 (A549 [1]) [nM]	further results
NC1=NC2(CCCC2)N(OCCCOc2ccccc2)C(N)=N1	–	40.2	–
NC1=NC2(CCCC2)N(OCCCOc2ccc(F)cc2)C(N)=N1	10.1	58.8	–
Cc1ccc(OCCCON2C(N)=NC(N)=NC23CCCC3)cc1	9.5	48.1	–
CC(C)(C)c1ccc(OCCCON2C(N)=NC(N)=NC23CCCC3)cc1	17	160	–
COc1ccc(OCCCON2C(N)=NC(N)=NC23CCCC3)cc1	11.2	59.1	–
NC1=NC2(CCCCC2)N(OCCCOc2ccccc2)C(N)=N1	–	69.7	–
NC1=NC2(CCCCC2)N(OCCCOc2ccc(F)cc2)C(N)=N1	15.4	59.2	–
NC1=NC2(CCCCC2)N(OCCCOc2ccc(Cl)cc2)C(N)=N1	13.8	49.6	–
NC1=NC2(CCCCC2)N(OCCCOc2ccc([N+](=O)[O-])cc2)C(N)=N1	14.7	329	–
Cc1ccc(OCCCON2C(N)=NC(N)=NC23CCCCC3)cc1	17.5	83.3	–
CC(C)(C)c1ccc(OCCCON2C(N)=NC(N)=NC23CCCCC3)cc1	21.5	496	–
N#Cc1ccc(OCCCON2C(N)=NC(N)=NC23CCCCC3)cc1	9.7	116	–
CC(=O)c1ccc(OCCCON2C(N)=NC(N)=NC23CCCCC3)cc1	13.3	145	–
CN(Cc1cnc2nc(N)nc(N)c2n1)c1ccc(C(=O)N[C@@H](CCC(=O)O)C(=O)O)cc1 [METHOTREXATE]	–	37.4	Activity (A549 [6]): 16%; Activity (A549 [7]): 77.3%; Activity (A549 [8]): 96.6%; growth at 0.37 µM (A549 [9]): 14.3%
Nc1nc2[nH]cc(CCc3ccc(C(=O)N[C@@H](CCC(=O)O)C(=O)O)cc3)c2c(=O)[nH]1 [PEMETREXED]	–	–	Activity (A549 [10]): 12.6%; Activity (A549 [11]): 84.5%; Activity (A549 [12]): 99.3%; growth at 6.4 µM (A549 [13]): 11.7%

Further lines, with some results ahead:

IC50 (Dihydrofolate reductase) [nM]	Structure (SMILES)	IC50 (A549 [1]) [nM]	further results
7.2	Cl.NC1=NC2(CCCC2)N(OCCCOc2ccc(Cl)cc2)C(N)=N1	27.1	Activity (A549 [2]): 14.3%; Activity (A549 [3]): 68%; Activity (A549 [4]): 90%; growth at 0.27 µM (A549 [5]): 15.2%
8.4	NC1=NC2(CCCC2)N(OCCCOc2ccc([N+](=O)[O-])cc2)C(N)=N1	65.8	–
7.6	N#Cc1ccc(OCCCON2C(N)=NC(N)=NC23CCCC3)cc1	60.7	–
9.2	CC(=O)c1ccc(OCCCON2C(N)=NC(N)=NC23CCCC3)cc1	59.8	–
6.1	COc1ccc(OCCCON2C(N)=NC(N)=NC23CCCCC3)cc1	51.6	–
5.6	NC1=NC2(CCCCC2)N(OCCCOc2ccc(S(N)(=O)=O)cc2)C(N)=N1	166	–
